Measured values published in ChEMBL document CHEMBL1128448, “Synthesis and antifungal activity of new azole derivatives containing an N-acylmorpholine ring” (1995).
Converted amounts (≈) assume the structure as drawn.

Columns and labels:
[1] = test system: Candida albicans; test: […] Evaluation of minimum inhibitory concentration against Candida albicans 406; format: functional
How it was run: (§1)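 Stocks are 800 μg/mL in 50% ethanol. Each plate gets 10 μL of inoculum at 10^5 cfu/mL. Incubation at 25 °C, 48 h for yeasts and 120 h for dermatophytes and molds. Organisms are ATCC strains or clinical isolates.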

[2] = test system: Candida tropicalis; test: In vitro evaluation of minimum inhibitory concentration against Candida tropicalis 2.11; format: functional; conditions: Candida tropicalis; read-out: MIC; how it was run: as §1
[3] = test system: Rhodotorula mucilaginosa; test: In vitro evaluation of minimum inhibitory concentration against Rhodotorula rubra 16; format: functional; conditions: Rhodotorula mucilaginosa; read-out: MIC; how it was run: as §1
[4] = test system: Microsporum canis; test: In vitro evaluation of minimum inhibitory concentration against Microsporum canis 47; format: functional; conditions: Microsporum canis; read-out: MIC; how it was run: as §1
[5] = test system: Kluyveromyces marxianus; test: In vitro evaluation of minimum inhibitory concentration against Candida pseudotropicalis 13; format: functional; conditions: Kluyveromyces marxianus; read-out: MIC; how it was run: as §1
[6] = test system: Nakaseomyces glabratus; test: In vitro evaluation of minimum inhibitory concentration against Torulopsis glabrata 78; format: functional; conditions: Nakaseomyces glabratus; read-out: MIC; how it was run: as §1
[7] = test system: Aspergillus niger; test: In vitro evaluation of minimum inhibitory concentration against Aspergillus niger 18; format: functional; conditions: Aspergillus niger; read-out: MIC; how it was run: as §1
[8] = test system: Trichophyton benhamiae; test: In vitro evaluation of minimum inhibitory concentration against Trichophyton mentagrophytes 23; format: functional, Arthroderma benhamiae; conditions: Trichophyton benhamiae; read-out: MIC; how it was run: as §1
[9] = test system: Candida albicans; test: In vitro evaluation of minimum inhibitory concentration against Candida albicans 76; format: functional; conditions: Candida albicans; read-out: MIC; how it was run: as §1
[10] = test system: Candida parapsilosis; test: In vitro evaluation of minimum inhibitory concentration against Candida parapsilosis 61; format: functional; conditions: Lodderomyces parapsilosis; read-out: MIC; how it was run: as §1
[11] = test system: Candida albicans; test: […] Evaluation of minimum inhibitory concentration against Candida albicans 60; format: functional; how it was run: as §1
[12] = test system: Aspergillus fumigatus; test: In vitro evaluation of minimum inhibitory concentration against Aspergillus fumigatus 33; format: functional; conditions: Aspergillus fumigatus; read-out: MIC; how it was run: as §1
[13] = test system: Pichia kudriavzevii; test: In vitro evaluation of minimum inhibitory concentration against Candida krusei 70; format: functional; conditions: Pichia kudriavzevii; read-out: MIC; how it was run: as §1
[14] = test system: Aspergillus flavus; test: In vitro evaluation of minimum inhibitory concentration against Aspergillus flavus 19; format: functional; conditions: Aspergillus flavus; read-out: MIC; how it was run: as §1
[15] = test system: Nannizzia gypsea; test: In vitro evaluation of minimum inhibitory concentration against Microsporum gypseum 22; format: functional; conditions: Nannizzia gypsea; read-out: MIC; how it was run: as §1
[16] = test system: Meyerozyma guilliermondii; test: In vitro evaluation of minimum inhibitory concentration against Candida guilliermondii 26; format: functional; conditions: Meyerozyma guilliermondii; read-out: MIC; how it was run: as §1
[17] = test system: Trichophyton rubrum; test: In vitro evaluation of minimum inhibitory concentration against Trichophyton rubrum 90; format: functional; conditions: Trichophyton rubrum; read-out: MIC; how it was run: as §1
[18] = test system: Candida albicans; test: Evaluation of […] antifungal activity against Candida albicans 60 by broth macro dilution method; format: functional
How it was run: (§2)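 Yeast MIC and MFC by broth macrodilution per NCCLS M27-P in RPMI-1640 buffered with 0.165 M MOPS. Fluconazole in sterile water, other drugs in DMSO. C. parapsilosis ATCC 22019 is the reference strain in each run. MIC is the lowest concentration with turbidity ≤ the 80% inhibition standard. For MFC, 0.04 mL from clear tubes is plated on Sabouraud agar; MFC is the lowest concentration giving ≤1 colony.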

[19] = test system: Candida albicans; test: Evaluation of In vitro antifungal activity against Candida albicans 2.01 by broth macro dilution method; format: functional; how it was run: as §2
[20] = test system: Candida albicans; test: Evaluation of In vitro antifungal activity against Candida albicans C56 by broth macro dilution method; format: functional; how it was run: as §2
[21] = test system: Kluyveromyces marxianus; test: Evaluation of In vitro antifungal activity against Candida pseudotropicalis ATCC 28838 by broth macro dilution method; format: functional; how it was run: as §2
[22] = test system: Cryptococcus neoformans; test: Evaluation of In vitro antifungal activity against Cryptococcus neoformans 87 by broth macro dilution method; format: functional; how it was run: as §2
[23] = test system: Meyerozyma guilliermondii; test: Evaluation of In vitro antifungal activity against Candida guilliermondii 26 by broth macro dilution method; format: functional; how it was run: as §2
[24] = test system: Candida albicans; test: Evaluation of In vitro antifungal activity against Candida albicans 60 by broth macro dilution method
[25] = test system: Candida albicans; test: Evaluation of In vitro antifungal activity against Candida albicans 76 by broth macro dilution method; format: functional; how it was run: as §2
[26] = test system: Cryptococcus neoformans; test: Evaluation of In vitro antifungal activity against Cryptococcus neoformans 74 by broth macro dilution method; format: functional; how it was run: as §2
[27] = test system: Pichia kudriavzevii; test: Evaluation of In vitro antifungal activity against Candida krusei 70 by broth macro dilution method; format: functional; how it was run: as §2
[28] = test system: Pichia kudriavzevii; test: Evaluation of In vitro antifungal activity against Candida krusei C64 by broth macro dilution method; format: functional; how it was run: as §2
[29] = test system: Candida tropicalis; test: Evaluation of In vitro antifungal activity against Candida tropicalis 50 by broth macro dilution method; format: functional; how it was run: as §2
[30] = test system: Candida tropicalis; test: Evaluation of In vitro antifungal activity against Candida tropicalis 2.11 by broth macro dilution method; format: functional; how it was run: as §2
[31] = test system: Candida albicans; test: Evaluation of In vitro antifungal activity against Candida albicans ATCC 10231 by broth macro dilution method; format: functional; how it was run: as §2
[32] = test system: Nakaseomyces glabratus; test: Evaluation of In vitro antifungal activity against Torulopsis glabrata 78 by broth macro dilution method; format: functional; how it was run: as §2
[33] = test system: Candida parapsilosis; test: Evaluation of In vitro antifungal activity against Candida parapsilosis ATCC 22019 by broth macro dilution method; format: functional; conditions: Lodderomyces parapsilosis; how it was run: as §2
[34] = test system: Kluyveromyces marxianus; test: Evaluation of In vitro antifungal activity against yeasts by broth macro dilution method; format: functional; how it was run: as §2
[35] = test system: Candida albicans; test: Evaluation of In vitro antifungal activity against Candida albicans 406 by broth macro dilution method; format: functional; how it was run: as §2
[36] = test system: Candida albicans; test: Evaluation of In vitro antifungal activity against Candida albicans C52 by broth macro dilution method; format: functional; how it was run: as §2
[37] = test system: Candida albicans; test: Evaluation of In vitro antifungal activity against Candida albicans 31 by broth macro dilution method; format: functional; how it was run: as §2
[38] = test system: Candida parapsilosis; test: Evaluation of In vitro antifungal activity against Candida parapsilosis C292 by broth macro dilution method; format: functional; conditions: Lodderomyces parapsilosis; how it was run: as §2
[39] = test system: Candida parapsilosis; test: Evaluation of In vitro antifungal activity against Candida parapsilosis 2.07 by broth macro dilution method; format: functional; conditions: Lodderomyces parapsilosis; how it was run: as §2
[40] = test system: Candida parapsilosis; test: Evaluation of In vitro antifungal activity against Candida parapsilosis ATCC 141095 by broth macro dilution method; format: functional; conditions: Lodderomyces parapsilosis; how it was run: as §2
[41] = test system: Candida parapsilosis; test: Evaluation of In vitro antifungal activity against Candida parapsilosis C74 by broth macro dilution method; format: functional; conditions: Lodderomyces parapsilosis; how it was run: as §2

CCC(C)n1ncn(-c2ccc(N3CCN(c4ccc(OC[C@H]5CO[C@](Cn6cncn6)(c6ccc(Cl)cc6Cl)O5)cc4)CC3)cc2)c1=O (stereo partly drawn) [ITRACONAZOLE]
MIC [1]: < 0.03 µg/mL | MIC [2]: 20 µg/mL (≈ 28.3 µM) | MIC [3]: > 80 µg/mL | MIC [4]: 80 µg/mL (≈ 113 µM) | MIC [5]: 80 µg/mL (≈ 113 µM) | MIC [6]: > 80 µg/mL | MIC [7]: > 80 µg/mL | MIC [8]: > 80 µg/mL | MIC [9]: 0.63 µg/mL (≈ 0.893 µM) | MIC [10]: 0.07 µg/mL (≈ 0.0992 µM) | MIC [11]: 0.07 µg/mL (≈ 0.0992 µM) | MIC [12]: 0.15 µg/mL (≈ 0.213 µM) | MIC [13]: 1.25 µg/mL (≈ 1.77 µM) | MIC [14]: > 80 µg/mL | MIC [15]: 80 µg/mL (≈ 113 µM) | MIC [16]: 0.15 µg/mL (≈ 0.213 µM) | MIC [17]: 0.63 µg/mL (≈ 0.893 µM)

CC(=O)N1CCN(c2ccc(OC[C@H]3CO[C@](Cn4ccnc4)(c4ccc(Cl)cc4Cl)O3)cc2)CC1 [KETOCONAZOLE]
MIC [18]: < 0.031 µg/mL | MFC [19]: > 16 µg/mL | MIC [19]: 0.063 µg/mL (≈ 0.119 µM) | MIC [1]: < 0.03 µg/mL | MIC [2]: 2.5 µg/mL (≈ 4.7 µM) | MFC [20]: > 16 µg/mL | MIC [20]: < 0.031 µg/mL | MIC [3]: 0.07 µg/mL (≈ 0.132 µM) | MIC [4]: 2.5 µg/mL (≈ 4.7 µM) | MFC [21]: > 16 µg/mL | MIC [5]: 10 µg/mL (≈ 18.8 µM) | MFC [22]: 16 µg/mL (≈ 30.1 µM) | MIC [22]: 2 µg/mL (≈ 3.76 µM) | MFC [23]: 4 µg/mL (≈ 7.53 µM) | MIC [23]: 0.125 µg/mL (≈ 0.235 µM) | MIC [6]: 1.25 µg/mL (≈ 2.35 µM) | MFC [24]: > 16 µg/mL | MFC [25]: > 16 µg/mL | MIC [25]: < 0.031 µg/mL | MFC [26]: 1 µg/mL (≈ 1.88 µM) | MIC [26]: < 0.031 µg/mL | MIC [7]: 40 µg/mL (≈ 75.3 µM) | MFC [27]: 4 µg/mL (≈ 7.53 µM) | MIC [27]: 2 µg/mL (≈ 3.76 µM) | MIC [8]: 5 µg/mL (≈ 9.41 µM) | MFC [28]: 8 µg/mL (≈ 15.1 µM) | MIC [28]: 2 µg/mL (≈ 3.76 µM) | MFC [29]: > 16 µg/mL | MIC [29]: 2 µg/mL (≈ 3.76 µM) | MIC [9]: 0.15 µg/mL (≈ 0.282 µM) | MIC [10]: 0.07 µg/mL (≈ 0.132 µM) | MFC [30]: 8 µg/mL (≈ 15.1 µM) | MIC [30]: 0.25 µg/mL (≈ 0.47 µM) | MIC [11]: < 0.03 µg/mL | MIC [12]: 5 µg/mL (≈ 9.41 µM) | MFC [31]: > 16 µg/mL | MIC [31]: 0.063 µg/mL (≈ 0.119 µM) | MFC [32]: > 16 µg/mL | MIC [32]: 8 µg/mL (≈ 15.1 µM) | MFC [33]: 4 µg/mL (≈ 7.53 µM) | MIC [33]: 0.063 µg/mL (≈ 0.119 µM) | MIC [34]: 0.063 µg/mL (≈ 0.119 µM) | MFC [35]: > 16 µg/mL | MIC [35]: 0.063 µg/mL (≈ 0.119 µM) | MIC [13]: 1.25 µg/mL (≈ 2.35 µM) | MFC [36]: > 16 µg/mL | MIC [36]: < 0.031 µg/mL | MIC [14]: 2.5 µg/mL (≈ 4.7 µM) | MFC [37]: > 16 µg/mL | MIC [37]: < 0.031 µg/mL | MIC [15]: 0.63 µg/mL (≈ 1.19 µM) | MFC [38]: 16 µg/mL (≈ 30.1 µM) | MIC [38]: 0.125 µg/mL (≈ 0.235 µM) | MIC [16]: < 0.03 µg/mL | MFC [39]: > 16 µg/mL | MIC [39]: 0.063 µg/mL (≈ 0.119 µM) | MIC [17]: 1.25 µg/mL (≈ 2.35 µM) | MFC [40]: 16 µg/mL (≈ 30.1 µM) | MIC [40]: 0.5 µg/mL (≈ 0.941 µM) | MFC [41]: 0.25 µg/mL (≈ 0.47 µM) | MIC [41]: 0.063 µg/mL (≈ 0.119 µM)
